Measurements published in ChEMBL document CHEMBL4371098, “C-Phycocyanin from Spirulina Inhibits α-Synuclein and Amyloid-β Fibril Formation but Not Amorphous Aggregation” (J Nat Prod, 2019).
The source made the active and inactive calls. No cut-off for these calls is given here.

What was measured:
[1] = test system: Alpha-synuclein (Homo sapiens), P37840 [A53T]; assay: Induction of conformational changes in human alpha-synuclein A53T mutant expressed in Escherichia coli BL21(DE3) assessed as ion population arrival time distribution at 2 uM after 20 hrs by ion mobility-mass spectrometry analysis (reference value: 5.23 milliseconds)
[2] = Self fibrillation of the compound in pH 7.4 ammonium acetate buffer after 100 hrs by ThT fluorescence assay
How it was run: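 C-PC alone incubated in 500 mM ammonium acetate pH 7.4 at 37 °C with ThT; fluorescence at 440/490 nm tracked over time.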

[3] = test system: Alpha-synuclein (Homo sapiens), P37840 [A53T]; assay: Inhibition of fibril formation of human alpha-synuclein A53T mutant expressed in Escherichia coli BL21(DE3) after 100 hrs by ThT fluorescence assay
How it was run: (§1)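 αS (10 μM) incubated 100 h at 37 °C in 500 mM ammonium acetate pH 7.4 with C-PC at αS:C-PC 2:1 to 200:1; ThT read at 440/490 nm; inhibition = end-point (100 h) ThT fluorescence with C-PC as percentage of αS alone; n = 3, mean ± SEM.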

[4] = test system: Alpha-synuclein (Homo sapiens), P37840 [A53T]; assay: Inhibition of fibril formation of human alpha-synuclein A53T mutant expressed in Escherichia coli BL21(DE3) at protein to compound molar ratio of 200:1 after 100 hrs by ThT fluorescence assay relative to control; settings: concentration not given here; how it was run: as §1
[5] = test system: Alpha-synuclein (Homo sapiens), P37840 [A53T]; assay: Inhibition of preformed fibrils of human alpha-synuclein A53T mutant expressed in Escherichia coli BL21(DE3) at 5 uM treated after 60 hrs during fibril elongation phase by ThT fluorescence assay
How it was run: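 ThT-monitored αS (10 μM) aggregation at 37 °C in 500 mM ammonium acetate pH 7.4; C-PC (5 μM) added at 60 h during elongation, and fluorescence (440/490 nm) followed afterwards; n = 3.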

[6] = test system: Alpha-synuclein (Homo sapiens), P37840 [A53T]; assay: Inhibition of fibril formation of human alpha-synuclein A53T mutant expressed in Escherichia coli BL21(DE3) assessed as reduction in mature fibrils formation at 2 uM after 100 hrs by uranyl acetate staining based transmission electron microscopic method
How it was run: (§2)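 End-point samples from ThT aggregation assays (αS or Aβ 10 μM, C-PC 2 μM; αS 100 h, Aβ40 25 h, Aβ42 2 h) adsorbed on carbon-coated grids, negatively stained with 2% (w/v) uranyl acetate, imaged by TEM.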

[7] = target: Amyloid-beta precursor protein (Homo sapiens) (UniProt P05067); assay: Inhibition of amyloid beta (1 to 40) (unknown origin) fibril formation at 2 uM after 25 hrs by uranyl acetate staining based transmission electron microscopic method; how it was run: as §2
Amyloid-beta precursor protein (Homo sapiens), sequence (P05067 whole entry): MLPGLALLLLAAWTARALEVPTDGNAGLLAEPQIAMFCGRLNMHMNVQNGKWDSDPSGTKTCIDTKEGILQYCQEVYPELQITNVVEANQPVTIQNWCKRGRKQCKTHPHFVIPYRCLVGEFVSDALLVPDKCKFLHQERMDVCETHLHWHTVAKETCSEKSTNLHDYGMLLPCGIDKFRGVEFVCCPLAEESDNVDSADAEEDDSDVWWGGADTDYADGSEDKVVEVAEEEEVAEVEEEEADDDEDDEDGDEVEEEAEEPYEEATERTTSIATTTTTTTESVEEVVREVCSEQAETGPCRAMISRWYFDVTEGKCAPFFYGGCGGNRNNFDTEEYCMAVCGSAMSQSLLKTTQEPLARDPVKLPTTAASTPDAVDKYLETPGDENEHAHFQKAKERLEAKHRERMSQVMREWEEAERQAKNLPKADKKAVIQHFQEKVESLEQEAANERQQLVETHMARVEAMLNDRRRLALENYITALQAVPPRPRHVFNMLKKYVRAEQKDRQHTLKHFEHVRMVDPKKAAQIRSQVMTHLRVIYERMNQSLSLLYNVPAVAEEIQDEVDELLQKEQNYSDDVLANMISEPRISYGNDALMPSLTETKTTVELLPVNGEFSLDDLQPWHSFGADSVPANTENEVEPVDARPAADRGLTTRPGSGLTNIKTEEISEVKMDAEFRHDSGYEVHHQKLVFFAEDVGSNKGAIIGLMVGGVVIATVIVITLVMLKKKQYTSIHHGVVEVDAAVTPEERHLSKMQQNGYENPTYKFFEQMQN

[8] = target: Amyloid-beta precursor protein (Homo sapiens) (UniProt P05067); assay: Inhibition of amyloid beta (1 to 42) (unknown origin) fibril formation at 2 uM after 2 hrs by uranyl acetate staining based transmission electron microscopic method; how it was run: as §2
[9] = target: Amyloid-beta precursor protein (Homo sapiens) (UniProt P05067); assay: Inhibition of amyloid beta (1 to 40) (unknown origin) fibril formation at protein to compound ratio of 5:1 after 100 hrs by ThT fluorescence assay
How it was run: (§3)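 Aβ40 or Aβ42 (10 μM; NaOH-pretreated stock for monomerization) incubated with C-PC at 5:1 Aβ:C-PC in 500 mM ammonium acetate pH 7.4, 37 °C, sealed plates, up to 100 h; ThT fluorescence 440/490 nm; triplicate, mean ± SEM.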

[10] = target: Amyloid-beta precursor protein (Homo sapiens) (UniProt P05067); assay: Inhibition of amyloid beta (1 to 42) (unknown origin) fibril formation at protein to compound ratio of 5:1 after 100 hrs by ThT fluorescence assay; how it was run: as §3
[11] = test system: Saccharomyces cerevisiae; assay: Inhibition of heat-induced amorphous aggregation of yeast ADH at 2.5 uM measured over 2 hrs by light scattering assay
How it was run: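 ADH (5 μM) aggregation induced with 20 mM DTT and 2 mM EDTA (final) at 42 °C; light scattering followed as absorbance at 340 nm over 2 h, with or without C-PC (2.5 μM); triplicate, mean ± SEM.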

[12] = target: T1, Catalase (Bos taurus) (UniProt P00432); assay: Inhibition of heat-induced amorphous aggregation of bovine liver catalase at 2.5 uM measured over 2 hrs by light scattering assay
T1 sequence (whole entry): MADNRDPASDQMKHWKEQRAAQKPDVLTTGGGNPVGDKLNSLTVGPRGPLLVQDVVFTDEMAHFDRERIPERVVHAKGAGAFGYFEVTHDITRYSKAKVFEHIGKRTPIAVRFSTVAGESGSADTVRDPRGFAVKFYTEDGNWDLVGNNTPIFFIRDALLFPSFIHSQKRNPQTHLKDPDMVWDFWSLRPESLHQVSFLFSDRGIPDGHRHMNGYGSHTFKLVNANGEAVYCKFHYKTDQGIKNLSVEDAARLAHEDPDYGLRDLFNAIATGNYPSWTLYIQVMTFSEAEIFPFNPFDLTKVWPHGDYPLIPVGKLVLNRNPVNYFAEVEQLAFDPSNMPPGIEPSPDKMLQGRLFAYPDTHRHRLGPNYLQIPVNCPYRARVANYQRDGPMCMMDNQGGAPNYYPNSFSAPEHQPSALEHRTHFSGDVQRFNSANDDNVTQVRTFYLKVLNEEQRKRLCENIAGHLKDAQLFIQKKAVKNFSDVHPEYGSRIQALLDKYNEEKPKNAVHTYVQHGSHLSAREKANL
How it was run: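 Catalase (5 μM) aggregated by heating at 55 °C; absorbance (light scattering) at 340 nm tracked for 2 h with or without C-PC (2.5 μM); triplicate, mean ± SEM.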

[13] = test system: Alpha-synuclein (Homo sapiens), P37840 [A53T]; assay: Binding affinity to human 15N-labeled alpha-synuclein A53T mutant expressed in Escherichia coli BL21(DE3) assessed as chemical perturbation at H50 at 7.5 uM by 2D 1H-15N HSQC NMR analysis
How it was run: (§4)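 Uniformly 15N-labelled monomeric αS (grown in M9 medium with [15N]NH4Cl, IPTG-induced) titrated with C-PC; 1H–15N HSQC spectra in 10 mM Na2HPO4, 100 mM NaCl, pH 7.4; amide chemical shift changes and signal-to-noise monitored using prior resonance assignments.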

[14] = test system: Alpha-synuclein (Homo sapiens), P37840 [A53T]; assay: Binding affinity to human 15N-labeled alpha-synuclein A53T mutant expressed in Escherichia coli BL21(DE3) assessed as reduction in signal to noise ratio at 7.5 uM by 2D 1H-15N HSQC NMR analysis; how it was run: as §4
[15] = test system: Alpha-synuclein (Homo sapiens), P37840 [A53T]; assay: Binding affinity to human alpha-synuclein A53T mutant expressed in Escherichia coli BL21(DE3) assessed as compound-protein stable complex formation at 2 uM after 20 hrs by native mass spectrometry analysis
How it was run: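 αS (10 μM) incubated with C-PC (2 μM) at 40 °C for 20 h, then analysed by native nanoelectrospray MS for αS–C-PC complex peaks versus monomer/dimer and C-PC oligomer species.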

[16] = test system: Alpha-synuclein (Homo sapiens), P37840 [A53T]; assay: Binding affinity to human alpha-synuclein A53T mutant expressed in Escherichia coli BL21(DE3) assessed as compound-protein stable complex formation at 2 uM after 20 hrs by size-exclusion chromatographic method

- TIME [1]: 1.4e-06 h
- inhibition [3]: Dose-dependent effect
- inhibition [4]: 50%
- inhibition [5]: Active
- inhibition [6]: Active
- inhibition [7]: Active
- inhibition [8]: Active
- inhibition [9]: Active
- inhibition [10]: Active
- inhibition [11]: inactive
- inhibition [12]: inactive
- Activity [13]: Active
- Activity [14]: Active
- Activity [15]: inactive
- Activity [16]: inactive
SMILES: C/C=C1/C(=C\c2[nH]c(/C=C3N=C(/C=C4/NC(=O)C(CC)=C4C)C(C)=C/3CCC(=O)O)c(CCC(=O)O)c2C)NC(=O)C1C (stereo unspecified)
- Activity [2]: inactive
